{"source": "ChEMBL document CHEMBL4622994", "about": "“Facile Synthesis of Aminomethyl Phosphinate Esters as Serine Protease Inhibitors with Primed Site Interaction” (ACS Med Chem Lett, 2020)", "key": {"Bos taurus [1]": {"species": "Bos taurus", "test": "Inhibition of bovine chymotrypsin at 100 uM preincubated for 30 mins followed by FP-rhodamine addition measured after 30 mins by fluorescence assay", "procedure,_shortened": "(§1)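 Competitive activity-based protein profiling. Enzyme was treated with compound at 100 μM, or with DMSO control. Residual active enzyme was then labeled with the general serine hydrolase activity-based probe FP-rhodamine and detected by fluorescent labeling.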"}, "[2]": {"target": "T1, Neutrophil elastase (Homo sapiens) (UniProt P08246)", "T1 sequence (whole entry)": "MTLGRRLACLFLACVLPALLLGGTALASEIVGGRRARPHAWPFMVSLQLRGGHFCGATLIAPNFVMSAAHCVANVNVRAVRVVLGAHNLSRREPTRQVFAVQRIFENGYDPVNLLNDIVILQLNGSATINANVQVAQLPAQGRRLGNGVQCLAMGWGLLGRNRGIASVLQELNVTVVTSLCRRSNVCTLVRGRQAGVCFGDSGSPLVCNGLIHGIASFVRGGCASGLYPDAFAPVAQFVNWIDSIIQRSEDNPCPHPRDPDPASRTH", "test": "Inhibition of human neutrophil Elastase assessed as ratio of Kinact to Ki using flurogenic substrate as elastase substrate V by fluorescence assay", "procedure,_shortened": "(§2)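 Progress-curve inhibition kinetics for irreversible covalent inhibitors, fitted to a two-step model: reversible non-covalent binding, then irreversible reaction with the enzyme. kinact is the rate constant of the irreversible step at infinite inhibitor concentration. KI is the inhibitor concentration giving an observed rate constant of 1/2 kinact. The kinact/KI ratio expresses overall potency. Inhibitors were tested as diastereomer mixtures; the dilution series spanned 200 to 26.7 μM.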"}, "[3]": {"target": "T1, Neutrophil elastase (Homo sapiens)", "test": "Inhibition of human neutrophil Elastase assessed as inactivation constant using flurogenic substrate as elastase substrate V by fluorescence assay", "procedure,_shortened": "as §2"}, "Sus scrofa [4]": {"species": "Sus scrofa", "test": "Inhibition of porcine pancreatic elastase assessed as ratio of Kinact to Ki using flurogenic substrate as elastase substrate V by fluorescence assay", "procedure,_shortened": "as §2"}, "Neutrophil elastase": {"target": "T2, Neutrophil elastase (Homo sapiens, UniProt P08246)", "T2 sequence (P08246 whole entry)": "T1 sequence (whole entry)", "test": "Inhibition of human neutrophil elastase using flurogenic substrate as elastase substrate V by fluorescence assay", "procedure,_shortened": "as §2"}, "Bos taurus [5]": {"species": "Bos taurus", "test": "Inhibition of bovine chymotrypsin assessed as inactivation constant using flurogenic substrate as chymotrypsin substrate 2 by fluorescence assay", "procedure,_shortened": "as §2"}, "[6]": {"test": "Inhibition of bovine chymotrypsin using flurogenic substrate as chymotrypsin substrate 2 by fluorescence assay", "design": "species or system Bos taurus", "procedure,_shortened": "as §2"}, "Bos taurus [7]": {"species": "Bos taurus", "test": "Inhibition of bovine chymotrypsin assessed as ratio of Kinact to Ki using flurogenic substrate as chymotrypsin substrate 2 by fluorescence assay", "procedure,_shortened": "as §2"}, "[8]": {"target": "T3, Cathepsin G (Homo sapiens) (UniProt P08311)", "T3 sequence (whole entry)": "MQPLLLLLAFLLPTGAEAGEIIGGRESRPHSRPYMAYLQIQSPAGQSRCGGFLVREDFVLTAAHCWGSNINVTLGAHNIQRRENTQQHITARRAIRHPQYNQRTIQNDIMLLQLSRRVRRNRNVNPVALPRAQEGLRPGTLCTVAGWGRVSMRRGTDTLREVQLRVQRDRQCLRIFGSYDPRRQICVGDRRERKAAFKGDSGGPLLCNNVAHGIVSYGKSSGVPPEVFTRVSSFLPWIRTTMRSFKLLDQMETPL", "test": "Inhibition of human cathepsin G at 100 uM preincubated for 30 mins followed by FP-rhodamine addition measured after 30 mins by fluorescence assay", "procedure,_shortened": "as §1"}, "Sus scrofa [9]": {"species": "Sus scrofa", "conditions": "100 uM"}, "[10]": {"test": "Inhibition of porcine pancreatic elastase using flurogenic substrate as elastase substrate V by fluorescence assay", "design": "species or system Sus scrofa", "procedure,_shortened": "as §2"}, "[11]": {"target": "T1, Neutrophil elastase (Homo sapiens)", "test": "Inhibition of human neutrophil Elastase at 100 uM preincubated for 30 mins followed by FP-rhodamine addition measured after 30 mins by fluorescence assay", "procedure,_shortened": "as §1"}}, "note": "pKi: −log10 of the molar value. The source made the active and inactive calls. No cut-off for these calls is given here.", "data": [{"smiles": "CC(C)C(NC(=O)OCc1ccccc1)P(=O)(Oc1ccccc1)C(C)(C)C", "note": "(stereo not drawn)", "values": [{"measurement": "inhibition", "setting": "Bos taurus [1]", "value": "inactive"}]}, {"smiles": "CC(C)C(NC(=O)OCc1ccccc1)P(=O)(Oc1ccccc1)Oc1ccccc1", "note": "(stereo not drawn)", "values": [{"measurement": "Ratio", "setting": "[2]", "value": 200, "unit": "M⁻¹ s⁻¹"}, {"measurement": "Kinact", "setting": "[3]", "value": 0.59, "unit": "×10⁻³ /s"}, {"measurement": "Ratio", "setting": "Sus scrofa [4]", "value": "inactive"}, {"measurement": "pKi", "setting": "Neutrophil elastase", "value": 5.53}]}, {"smiles": "CCCP(=O)(Oc1ccccc1)C(CC(C)C)NC(=O)OCc1ccccc1", "note": "(stereo not drawn)", "values": [{"measurement": "Kinact", "setting": "Bos taurus [5]", "value": 2.44, "unit": "×10⁻³ /s"}, {"measurement": "pKi", "setting": "[6]", "value": 4.89}, {"measurement": "Ratio", "setting": "Bos taurus [7]", "value": 188, "unit": "M⁻¹ s⁻¹"}, {"measurement": "inhibition", "setting": "Bos taurus [1]", "value": "Active"}]}, {"smiles": "O=C(NC(Cc1ccccc1)P(=O)(Oc1ccccc1)Oc1ccccc1)OCc1ccccc1", "note": "(stereo not drawn)", "values": [{"measurement": "Kinact", "setting": "Bos taurus [5]", "value": 5.63, "unit": "×10⁻³ /s"}, {"measurement": "pKi", "setting": "[6]", "value": 6.16}, {"measurement": "Ratio", "setting": "Bos taurus [7]", "value": 8.1, "unit": "×10³ /M/s"}]}, {"smiles": "CCCP(=O)(Oc1ccccc1)C(NC(=O)OCc1ccccc1)C(C)C", "note": "(stereo not drawn)", "values": [{"measurement": "inhibition", "setting": "Bos taurus [1]", "value": "inactive"}]}, {"smiles": "CC(C)(C)P(=O)(Oc1ccccc1)C(NC(=O)OCc1ccccc1)c1ccccc1", "note": "(stereo not drawn)", "values": [{"measurement": "inhibition", "setting": "Bos taurus [1]", "value": "inactive"}]}, {"smiles": "O=C(NC(Cc1ccccc1)P(=O)(Oc1ccccc1)c1ccccc1)OCc1ccccc1", "note": "(stereo not drawn)", "values": [{"measurement": "Kinact", "setting": "Bos taurus [5]", "value": 23, "unit": "×10⁻³ /s"}, {"measurement": "pKi", "setting": "[6]", "value": 5.85}, {"measurement": "Ratio", "setting": "Bos taurus [7]", "value": 16.4, "unit": "×10³ /M/s"}, {"measurement": "inhibition", "setting": "[8]", "value": "Active"}, {"measurement": "inhibition", "setting": "Bos taurus [1]", "value": "Active"}]}, {"smiles": "CC(C)CC(NC(=O)OCc1ccccc1)P(=O)(Oc1ccccc1)C(C)(C)C", "note": "(stereo not drawn)", "values": [{"measurement": "inhibition", "setting": "Bos taurus [1]", "value": "inactive"}]}, {"smiles": "CC(C)CC(NC(=O)OCc1ccccc1)P(=O)(Oc1ccccc1)c1ccccc1", "note": "(stereo not drawn)", "values": [{"measurement": "Kinact", "setting": "Bos taurus [5]", "value": 21.1, "unit": "×10⁻³ /s"}, {"measurement": "pKi", "setting": "[6]", "value": 4.67}, {"measurement": "Ratio", "setting": "Bos taurus [7]", "value": 978, "unit": "M⁻¹ s⁻¹"}, {"measurement": "inhibition", "setting": "Bos taurus [1]", "value": "Active"}]}, {"smiles": "CCCP(=O)(Oc1ccccc1)C(NC(=O)OCc1ccccc1)c1ccccc1", "note": "(stereo not drawn)", "values": [{"measurement": "Kinact", "setting": "Bos taurus [5]", "value": 5.84, "unit": "×10⁻³ /s"}, {"measurement": "pKi", "setting": "[6]", "value": 4.84}, {"measurement": "Ratio", "setting": "Bos taurus [7]", "value": 404, "unit": "M⁻¹ s⁻¹"}, {"measurement": "inhibition", "setting": "Bos taurus [1]", "value": "Active"}]}, {"smiles": "CC(C)C(NC(=O)OCc1ccccc1)P(=O)(Oc1ccccc1)c1ccccc1", "note": "(stereo not drawn)", "values": [{"measurement": "inhibition", "setting": "Sus scrofa [9]", "value": "Active"}, {"measurement": "pKi", "setting": "[6]", "value": 5.13}, {"measurement": "inhibition", "setting": "Bos taurus [1]", "value": "Active"}, {"measurement": "pKi", "setting": "[10]", "value": 3.88}, {"measurement": "inhibition", "setting": "[11]", "value": "Active"}, {"measurement": "pKi", "setting": "Neutrophil elastase", "value": 4.29}]}, {"smiles": "O=C(NC(c1ccccc1)P(=O)(Oc1ccccc1)c1ccccc1)OCc1ccccc1", "note": "(stereo not drawn)", "values": [{"measurement": "Kinact", "setting": "Bos taurus [5]", "value": 1.57, "unit": "×10⁻³ /s"}, {"measurement": "pKi", "setting": "[6]", "value": 6.34}, {"measurement": "Ratio", "setting": "Bos taurus [7]", "value": 3.4, "unit": "×10³ /M/s"}, {"measurement": "inhibition", "setting": "Bos taurus [1]", "value": "Active"}]}]}
